In paper PMC10651775 (Blood, 2022):
Structures can show the parent of a compound that is named as a salt. Where two headings read alike, the source gives them in different places.

Assays:
[1] = system: R/R ATL; conditions: phase 2 study (5/16); cited from earlier work
[2] = system: patients with R/R ATL; experiment: Phase 2 trial of valemetostat: investigator-assessed response; assay type: in vivo, human; conditions: 7/25 (CR plus CRu)
How it was run: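 Investigator-assessed response in patients given ≥1 dose of oral test compound, 200 mg once daily, fasting, 28-day cycles. Nodal/extranodal lesions were measured by CT as sums of products of greatest diameters, skin by visual review and modified severity-weighted assessment tool, and blood by white cell, lymphocyte and abnormal lymphocyte counts. ORR was the proportion with best response CR, CRu or PR, with a Clopper-Pearson 90% CI.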

[3] = system: patients with R/R ATL; experiment: Phase 2 trial of valemetostat: safety; assay type: in vivo, human
How it was run: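 Safety population: all patients receiving ≥1 dose of oral test compound, 200 mg once daily, fasting, in continuous 28-day cycles; dose was reduced to 50 mg with strong CYP3A plus P-gp inhibitors. Adverse events were coded with MedDRA version 23.1 and graded by CTCAE version 5.0.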

[4] = Plasma valemetostat pharmacokinetics, noncompartmental analysis; assay type: in vivo, human; conditions: Mean (SD); for AUC / Cmax: human, plasma, oral, 200 mg; for AUC: AUCtau, Cycle 1 day 15 (steady state)
How it was run: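 Patients took oral test compound, 200 mg once daily, fasting. Serial and trough blood samples were taken for plasma drug levels. Total and unbound drug were measured at steady state on cycle 1 day 15. Accumulation ratio was derived from AUC over the dosing interval.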

[5] = system: patients with R/R ATL; assay type: in vivo, human
How it was run: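 Adults with R/R ATL (acute, lymphoma or unfavourable chronic type) took oral test compound (EZH1/EZH2 inhibitor) 200 mg once daily, fasting, in continuous 28-day cycles until progression or unacceptable toxicity; 50 mg if on strong CYP3A plus P-gp inhibitors. An independent committee assessed response at week 4, then every 8 weeks, then every 12 weeks after week 48, using modified ATL criteria without the ≥4-week persistence requirement.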

[6] = system: H3K27 trimethylation; conditions: compared with the EZH2-selective inhibitor tazemetostat; cited from earlier work
[7] = system: ATL cell; conditions: compared with tazemetostat and GSK126; cited from earlier work
[8] = system: R/R ATL; conditions: phase 2 study (3/12); cited from earlier work
[9] = Grade ≥3 hematologic TEAE, % of patients
[10] = hematologic TEAE, all grades, % of patients
[11] = IEAC best response, ATL subtype Acute, N=16
[12] = IEAC best response, ATL subtype Lymphoma, N=6
[13] = IEAC best response, ATL subtype Unfavorable chronic, N=3
[14] = IEAC best response, All patients, N=25
[15] = IEAC best response, Disease site Nodal or extranodal lesions, N=20
[16] = IEAC best response, Disease site Peripheral blood, N=9
[17] = IEAC best response, Disease site Skin lesions, N=7
[18] = IEAC best response, Disease status Recurrent, N=6
[19] = IEAC best response, Disease status Refractory, N=11
[20] = IEAC best response, Disease status Relapsed, N=8
[21] = IEAC best response, Prior lenalidomide treatment No, N=17
[22] = IEAC best response, Prior lenalidomide treatment Yes, N=8
[23] = IEAC best response, Prior mogamulizumab treatment No, N=1
[24] = IEAC best response, Prior mogamulizumab treatment Yes, N=24

## Nc1cccc2c1CN(C1CCC(=O)NC1=O)C2=O (stereo not shown) [lenalidomide]
[1]
  ORR in nodal or extranodal lesions: 31%

## Cc1cc(C)c(CNC(=O)c2cc(Cl)c3c(c2C)O[C@@](C)([C@H]2CC[C@H](N(C)C)CC2)O3)c(=O)[nH]1 [valemetostat, Valemetostat tosylate]
[2]
  investigator-assessed CR rate: 28.0%
[3]; 2 patients
  TEAEs leading to dose reduction: 8%
[3]; 8 patients
  Serious TEAEs: 32%
[3]; AE of special interest
  Secondary malignancies, including hematologic malignancy or myelodysplastic syndrome: not observed
[3]; Five patients
  TEAEs that required dose interruption: 20%
[3]; [9]
  anemia: 32%
  leukopenia: 12%
  lymphopenia: 16%
  neutropenia: 12%
  thrombocytopenia: 32%
[3]; N = 25
  Grade ≥3 TEAEs: 15 (60.0) n (%)
  Grade ≥3 TRAEs: 14 (56.0) n (%)
  Serious TEAE: 8 (32.0) n (%)
  Serious TRAEs: 7 (28.0) n (%)
  TEAEs leading to discontinuation: 2 (8.0) n (%)
  TEAEs leading to interruption: 5 (20.0) n (%)
  TEAEs leading to reduction: 2 (8.0) n (%)
  TRAEs: 24 (96.0) n (%)
  TRAEs leading to discontinuation: 2 (8.0) n (%)
  TRAEs leading to interruption: 4 (16.0) n (%)
  TRAEs leading to reduction: 2 (8.0) n (%)
[3]; N = 25, All AEs
  TEAEs: 25 (100.0) n (%)
[3]; TEAE, All grades, N = 25
  Alopecia: 10 (40.0) n (%)
  Decreased appetite: 5 (20.0) n (%)
  Dysgeusia: 9 (36.0) n (%)
  Pyrexia: 5 (20.0) n (%)
  anemia: 13 (52.0) n (%)
  leukopenia: 5 (20.0) n (%)
  lymphopenia: 6 (24.0) n (%)
  neutropenia: 7 (28.0) n (%)
  thrombocytopenia: 20 (80.0) n (%)
[3]; TEAE, Grade ≥3, N = 25
  Alopecia: 0 n (%)
  Decreased appetite: 2 (8.0) n (%)
  Dysgeusia: 0 n (%)
  Pyrexia: 0 n (%)
  anemia: 8 (32.0) n (%)
  leukopenia: 3 (12.0) n (%)
  lymphopenia: 4 (16.0) n (%)
  neutropenia: 3 (12.0) n (%)
  thrombocytopenia: 8 (32.0) n (%)
[3]; Two patients (cardiac failure, thrombocytopenia)
  discontinued study treatment owing to AEs: 8%
[3]; discontinuation 1 patient, dose interruption 2 patients
  patients with thrombocytopenia who required dose modification: Three of 20
[3]; grade 4 thrombocytopenia, recovery to platelet count ≥25 × 10^9/L
  median time to recovery: 3 days
[3]; [10]
  anemia: 52%
  leukopenia: 20%
  lymphopenia: 24%
  neutropenia: 28%
  thrombocytopenia: 80%
[3]; in vivo
  patients requiring a red blood cell transfusion for anemia: 3 patients
  patients requiring platelet transfusions for thrombocytopenia: Five
  treatment-related deaths: No treatment-related deaths occurred
[3]; platelet count <25 × 10^9/L
  patients who experienced grade 4 thrombocytopenia: 3 patients
[4]; Total, Cycle 1 day 15
  Rac (accumulation ratio for AUCtau): 1.19
[4]; Unbound, Cycle 1 day 15
  Rac (accumulation ratio for AUCtau): 1.27
[4]; Total
  AUC: 20800 ng·h/mL
[4]; Unbound
  AUC: 584 ng·h/mL
[4]; Total valemetostat, Cycle 1 day 1, 200 mg once daily
  Cmax: 2230 ng/mL
[4]; Total valemetostat, Cycle 1 day 15
  Cmax: 2300 ng/mL
[4]; Unbound valemetostat, Cycle 1 day 1
  Cmax: 81.7 ng/mL
[4]; Unbound valemetostat, Cycle 1 day 15
  Cmax: 84.9 ng/mL
[5]; IEAC
  ORR in nodal or extranodal lesions: 50%
[5]; [11]
  CR: 5 (31.3) n (%)
  CRu: 0 n (%)
  ORR: 10 (62.5) n (%)
  PD: 2 (12.5) n (%)
  PR: 5 (31.3) n (%)
[5]; [12]
  CR: 0 n (%)
  CRu: 0 n (%)
  ORR: 1 (16.7) n (%)
  PD: 0 n (%)
  PR: 1 (16.7) n (%)
[5]; [13]
  CR: 0 n (%)
  CRu: 0 n (%)
  ORR: 1 (33.3) n (%)
  PD: 1 (33.3) n (%)
  PR: 1 (33.3) n (%)
[5]; [14]
  CR: 5 (20.0) n (%)
  CRu: 0 n (%)
  ORR: 12 (48.0) n (%)
  PD: 3 (12.0) n (%)
  PR: 7 (28.0) n (%)
[5]; [15]
  CR: 6 (30.0) n (%)
  CRu: 2 (10.0) n (%)
  ORR: 10 (50.0) n (%)
  PD: 3 (15.0) n (%)
  PR: 2 (10.0) n (%)
[5]; [16]
  CR: 2 (22.2) n (%)
  ORR: 8 (88.9) n (%)
  PD: 0 n (%)
  PR: 6 (66.7) n (%)
[5]; [17]
  CR: 1 (14.3) n (%)
  PD: 0 n (%)
  PR: 2 (28.6) n (%)
[5]; [18]
  CR: 1 (16.7) n (%)
  CRu: 0 n (%)
  ORR: 4 (66.7) n (%)
  PD: 0 n (%)
  PR: 3 (50.0) n (%)
[5]; [19]
  CR: 3 (27.3) n (%)
  CRu: 0 n (%)
  ORR: 5 (45.5) n (%)
  PD: 2 (18.2) n (%)
  PR: 2 (18.2) n (%)
[5]; [20]
  CR: 1 (12.5) n (%)
  CRu: 0 n (%)
  ORR: 3 (37.5) n (%)
  PD: 1 (12.5) n (%)
  PR: 2 (25.0) n (%)
[5]; [21]
  CR: 5 (29.4) n (%)
  CRu: 0 n (%)
  ORR: 8 (47.1) n (%)
  PD: 2 (11.8) n (%)
  PR: 3 (17.6) n (%)
[5]; [22]
  CR: 0 n (%)
  CRu: 0 n (%)
  ORR: 4 (50.0) n (%)
  PD: 1 (12.5) n (%)
  PR: 4 (50.0) n (%)
[5]; [23]
  CR: 1 (100.0) n (%)
  CRu: 0 n (%)
  ORR: 1 (100.0) n (%)
  PD: 0 n (%)
  PR: 0 n (%)
[5]; [24]
  CR: 4 (16.7) n (%)
  CRu: 0 n (%)
  ORR: 11 (45.8) n (%)
  PD: 3 (12.5) n (%)
  PR: 7 (29.2) n (%)
[5]; IEAC-assessed, range 1.0-5.6 months
  median TTR (time to response): 1.4 months
[5]; IEAC, acute (10/16)
  ORR by subtype: 62.5%
[5]; IEAC, all patients (5/25)
  CR rate: 20.0%
[5]; IEAC, all patients (7/25)
  PR rate: 28.0%
[5]; IEAC, best response CR, CRu, PR or SD, 95% CI 68.8-97.5
  TCR (tumor control rate): 88.0%
[5]; IEAC, lymphoma (1/6)
  ORR by subtype: 16.7%
[5]; IEAC, patients pretreated with mogamulizumab (11/24), 90% CI 28.2-64.2
  ORR: 45.8%
[5]; IEAC, patients refractory to mogamulizumab-containing therapies (3/6)
  ORR: 50.0%
[5]; IEAC, patients with prior lenalidomide treatment (4/8), 90% CI 15.7-84.3
  ORR: 50%
[5]; IEAC, recurrent (4/6)
  ORR by disease status: 66.7%
[5]; IEAC, refractory disease (5/11)
  ORR by disease status: 45.5%
[5]; IEAC, relapsed (3/8)
  ORR by disease status: 37.5%
[5]; IEAC, unfavorable chronic (1/3)
  ORR by subtype: 33.3%
[5]; all patients (12/25), 90% CI 30.5-65.9
  centrally reviewed IEAC-assessed ORR: 48.0%
[5]; at data cutoff (6/12)
  responders with an ongoing response: 50%
[5]; following treatment initiation
  patients who achieved SD able to receive valemetostat for ≥6 months: 4 of 10
[5]; immature, 95% CI 3.0 months to not estimable
  median PFS: 7.4 months
[5]; immature, 95% CI 6.5-16.4 months
  median OS: 16.4 months
[5]; in vivo
  responses converted from PR to CR: 2 patients
[6]
  H3K27 trimethylation: strongly reduced H3K27 trimethylation
[7]
  attenuation of ATL cell growth in vitro: greater attenuation of ATL cell growth in vitro at lower concentrations than tazemetostat and GSK126

B1: mogamulizumab: defucosylated anti-CCR4 antibody (antibody, chains of the INN, looked up, V domains shown)
VH: EVQLVESGGDLVQPGRSLRLSCAASGFIFSNYGMSWVRQAPGKGLEWVATISSASTYSYYPDSVKGRFTISRDNAKNSLYLQMNSLRVEDTALYYCGRHSDGNFAFGYWGQGTLVTVSS
VL: DVLMTQSPLSLPVTPGEPASISCRSSRNIVHINGDTYLEWYLQKPGQSPQLLIYKVSNRFSGVPDRFSGSGSGTDFTLKISRVEAEDVGVYYCFQGSLLPWTFGQGTKVEIK
[8]
  ORR in nodal or extranodal lesions: 25%
